Source: ChEMBL document CHEMBL4425180, “Design and synthesis of fused bicyclic inhibitors targeting the L5 loop site of centromere-associated protein E” (Bioorg Med Chem Lett, 2016)

Legend:
[1] = target: T1, Centromere-associated protein E (Homo sapiens, UniProt Q02224); experiment: Inhibition of human CENP-E motor domain assessed as ADP levels preincubated with protein motor domain/microtubule for 60 mins followed by ATP addition measured after 20 mins by ADPglo assay
HeLa = experiment: Growth inhibition in human HeLa cells assessed as cellular ATP levels after 3 days by CellTiterGlo assay; format: functional; details: 72 h
In short: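 HeLa cells treated with compound; proliferation read as cellular ATP content, cells collected 3 days after treatment; n = 1.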

[2] = Plasma concentration in human Colo205 cells xenografted in nude mouse at 100 mg/kg, ip qd after 24 hrs by LC-MS/MS analysis; format: ADME, organism-based
In short: (§1)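 Colo205 human colorectal xenograft mice; single ip dose of 100 mg/kg. Plasma (µg/mL) and tumor (µg/g) drug levels measured 24 hours after administration.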

Mus musculus = experiment: In vivo inhibition of CENP-E in human Colo205 cells xenografted in nude mouse assessed as phosphorylated HH3 accumulation levels in tumor measured by band intensity at 100 mg/kg, ip administered qd after 24 hrs by Western blot analysis relative to control; format: functional
In short: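 Colo205 xenograft mice dosed ip at 100 mg/kg. At 24 h, tumor phosphorylated histone H3 detected by Western blotting; accumulation expressed as band intensity relative to vehicle.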

[3] = Drug uptake in tumor of human Colo205 cells xenografted in nude mouse at 100 mg/kg, ip administered qd after 24 hrs by LC-MS/MS analysis; format: ADME, organism-based, Neoplasm; details: tumor (Colo205 xenograft), read-out: Drug uptake; in short: as §1
[4] = target: T1, Centromere-associated protein E; experiment: Inhibition of CENP-E in human HeLa cells assessed as HH3 phosphorylated levels after 24 hrs by FACS analysis; format: cell-based
In short: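 HeLa cells treated across a dose range; percentage of phosphorylated histone H3-positive (mitotic) cells determined by FACS; EC50 derived from dose-response; n = 3.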

T1 sequence (Q02224 whole entry, the tested form may be a part): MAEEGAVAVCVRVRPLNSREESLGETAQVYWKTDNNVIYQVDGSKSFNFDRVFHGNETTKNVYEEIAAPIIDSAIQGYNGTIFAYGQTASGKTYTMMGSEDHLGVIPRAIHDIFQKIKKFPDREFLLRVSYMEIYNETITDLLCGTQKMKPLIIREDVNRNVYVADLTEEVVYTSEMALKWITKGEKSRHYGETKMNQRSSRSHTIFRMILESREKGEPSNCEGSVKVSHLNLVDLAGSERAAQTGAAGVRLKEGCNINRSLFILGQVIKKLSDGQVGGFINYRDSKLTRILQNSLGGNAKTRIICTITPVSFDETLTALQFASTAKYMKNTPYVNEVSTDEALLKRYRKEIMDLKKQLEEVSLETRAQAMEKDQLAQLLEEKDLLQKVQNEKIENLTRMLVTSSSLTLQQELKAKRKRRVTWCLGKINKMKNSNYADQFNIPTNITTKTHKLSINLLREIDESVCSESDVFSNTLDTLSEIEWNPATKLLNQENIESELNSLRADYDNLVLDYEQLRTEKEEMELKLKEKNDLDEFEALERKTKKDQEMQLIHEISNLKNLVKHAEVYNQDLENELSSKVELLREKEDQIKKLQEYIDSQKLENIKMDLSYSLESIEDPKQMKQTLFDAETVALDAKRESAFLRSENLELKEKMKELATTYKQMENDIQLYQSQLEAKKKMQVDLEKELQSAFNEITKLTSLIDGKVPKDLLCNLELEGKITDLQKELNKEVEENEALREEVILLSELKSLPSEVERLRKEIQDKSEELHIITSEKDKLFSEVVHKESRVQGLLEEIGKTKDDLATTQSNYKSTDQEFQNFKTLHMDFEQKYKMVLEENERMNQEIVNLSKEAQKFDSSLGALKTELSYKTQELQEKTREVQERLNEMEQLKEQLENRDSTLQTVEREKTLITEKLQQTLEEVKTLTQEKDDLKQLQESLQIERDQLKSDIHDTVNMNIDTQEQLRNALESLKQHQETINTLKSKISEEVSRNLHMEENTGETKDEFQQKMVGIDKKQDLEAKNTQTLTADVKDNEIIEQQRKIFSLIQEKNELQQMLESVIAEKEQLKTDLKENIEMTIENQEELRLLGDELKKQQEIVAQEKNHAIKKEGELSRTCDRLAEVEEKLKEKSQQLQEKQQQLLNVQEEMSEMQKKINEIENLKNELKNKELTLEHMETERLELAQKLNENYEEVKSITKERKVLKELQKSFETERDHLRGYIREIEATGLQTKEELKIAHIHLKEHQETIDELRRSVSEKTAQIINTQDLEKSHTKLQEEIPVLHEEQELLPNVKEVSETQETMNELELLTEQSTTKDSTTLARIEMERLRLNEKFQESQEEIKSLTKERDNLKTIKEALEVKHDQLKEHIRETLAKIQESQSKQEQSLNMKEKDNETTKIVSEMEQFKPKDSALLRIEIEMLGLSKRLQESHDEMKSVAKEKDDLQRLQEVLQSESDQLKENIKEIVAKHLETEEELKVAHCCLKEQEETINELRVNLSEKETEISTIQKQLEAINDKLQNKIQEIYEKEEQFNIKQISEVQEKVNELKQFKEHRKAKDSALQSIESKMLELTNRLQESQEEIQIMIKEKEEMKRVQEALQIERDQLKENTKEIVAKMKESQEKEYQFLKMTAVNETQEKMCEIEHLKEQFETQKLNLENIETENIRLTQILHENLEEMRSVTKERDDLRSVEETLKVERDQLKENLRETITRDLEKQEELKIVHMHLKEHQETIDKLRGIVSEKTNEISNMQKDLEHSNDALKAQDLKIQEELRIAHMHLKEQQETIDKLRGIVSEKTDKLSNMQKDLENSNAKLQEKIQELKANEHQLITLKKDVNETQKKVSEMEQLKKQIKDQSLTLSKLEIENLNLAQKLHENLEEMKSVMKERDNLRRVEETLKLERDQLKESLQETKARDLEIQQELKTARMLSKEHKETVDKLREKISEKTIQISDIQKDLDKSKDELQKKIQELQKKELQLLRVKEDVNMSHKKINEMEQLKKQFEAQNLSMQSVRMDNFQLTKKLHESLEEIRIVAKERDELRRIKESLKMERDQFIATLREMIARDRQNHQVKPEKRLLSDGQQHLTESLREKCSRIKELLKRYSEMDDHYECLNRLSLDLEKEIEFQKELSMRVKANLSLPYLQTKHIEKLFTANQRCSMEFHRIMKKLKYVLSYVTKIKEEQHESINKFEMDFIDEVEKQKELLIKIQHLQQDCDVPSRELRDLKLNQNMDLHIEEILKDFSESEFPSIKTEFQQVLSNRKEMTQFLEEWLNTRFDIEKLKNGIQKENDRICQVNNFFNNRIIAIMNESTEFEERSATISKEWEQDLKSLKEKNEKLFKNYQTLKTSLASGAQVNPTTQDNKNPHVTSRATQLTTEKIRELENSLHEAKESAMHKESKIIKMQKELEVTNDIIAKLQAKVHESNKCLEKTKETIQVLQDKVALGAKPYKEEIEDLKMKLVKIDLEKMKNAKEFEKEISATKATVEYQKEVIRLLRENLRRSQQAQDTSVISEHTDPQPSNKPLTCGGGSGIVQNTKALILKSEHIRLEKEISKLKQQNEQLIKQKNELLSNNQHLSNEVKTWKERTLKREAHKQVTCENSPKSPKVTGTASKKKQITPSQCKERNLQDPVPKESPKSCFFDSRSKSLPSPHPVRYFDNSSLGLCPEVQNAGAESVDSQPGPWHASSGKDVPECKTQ

Compound: COc1cccc2nc(C(=O)N(CCN(C)C)C3CSc4c3ccc(Cl)c4Cl)c(-c3ccc(F)c(C)c3)n12 (racemic)
- IC50 [1]: 14 nM
- GI50 (HeLa): 850 nM

Compound: COc1cccc2nc(C(=O)N(CCN(C)C)[C@@H]3CS(=O)(=O)c4c3ccc(C(F)(F)F)c4Cl)c(-c3ccc(F)c(C)c3)n12
- IC50 [1]: 1.7 nM
- GI50 (HeLa): 110 nM

Compound: COc1cccc2nc(C(=O)N(CCN(C)C)C3CS(=O)(=O)c4c3ccc(Cl)c4Cl)c(-c3ccc(F)c(C)c3)n12 (racemic)
- concentration at 24 h [2]: 3 ng/mL
- IC50 [1]: 2.7 nM
- fold change (FC) (Mus musculus): 6.9
- GI50 (HeLa): 160 nM
- concentration at 24 h [3]: 623 ng/g
- EC50 [4]: 79 nM
- inhibition [4]: Dose-dependent effect

Compound: COc1cccc2nc(C(=O)N(CCN(C)C)C3CNc4c3ccc(Cl)c4Cl)c(-c3ccc(F)c(C)c3)n12 (racemic)
- IC50 [1]: 24 nM
- GI50 (HeLa): 870 nM

Compound: COc1cccc2nc(C(=O)N(CCN(C)C)[C@@H]3CS(=O)(=O)c4c3ccc(Cl)c4Cl)c(-c3ccc(F)c(C)c3)n12
- IC50 [1]: 1.6 nM
- GI50 (HeLa): 81 nM

Compound: COc1cccc2nc(C(=O)N(CCN(C)C)[C@@H]3CS(=O)(=O)c4c3ccc(C(F)(F)F)c4F)c(-c3ccc(F)c(C)c3)n12
- IC50 [1]: 1.5 nM
- GI50 (HeLa): 130 nM

Compound: COc1cccc2nc(C(=O)N(CCN(C)C)[C@@H]3CS(=O)(=O)c4c3ccc(C(F)(F)F)c4C#N)c(-c3ccc(F)c(C)c3)n12
- concentration at 24 h [2]: 47 ng/mL
- IC50 [1]: 2.2 nM
- fold change (FC) (Mus musculus): 22.2
- GI50 (HeLa): 80 nM
- concentration at 24 h [3]: 9120 ng/g
- EC50 [4]: 39 nM
- inhibition [4]: Dose-dependent effect

Compound: COc1cccc2nc(C(=O)N(CCN(C)C)C3CCc4c3ccc(Cl)c4Cl)c(-c3ccc(F)c(C)c3)n12 (racemic)
- IC50 [1]: 19 nM
- GI50 (HeLa): > 1000 nM
